From ChEMBL document CHEMBL1782048, “Novel 1-(2-aminopyrazin-3-yl)methyl-2-thioureas as potent inhibitors of mitogen-activated protein kinase-activated protein kinase 2 (MK-2)” (Bioorg Med Chem Lett, 2009)

What was measured:
[1] = molecular target: MAP kinase-activated protein kinase 2 (Homo sapiens, UniProt P49137); test: Inhibition of MK2 using biotin-LCAYSRALSRQLSSGVSEIRH substrate
THP-1 = test: Inhibition of LPS-induced TNFalpha production in human THP1 cells after 4 hrs by ELISA; conditions: THP-1, 4 h
[2] = molecular target: T1, MAP kinase-activated protein kinase 5 (Homo sapiens) (UniProt Q8IW41); test: Inhibition of MK5 at 1 uM
T1 sequence (whole entry): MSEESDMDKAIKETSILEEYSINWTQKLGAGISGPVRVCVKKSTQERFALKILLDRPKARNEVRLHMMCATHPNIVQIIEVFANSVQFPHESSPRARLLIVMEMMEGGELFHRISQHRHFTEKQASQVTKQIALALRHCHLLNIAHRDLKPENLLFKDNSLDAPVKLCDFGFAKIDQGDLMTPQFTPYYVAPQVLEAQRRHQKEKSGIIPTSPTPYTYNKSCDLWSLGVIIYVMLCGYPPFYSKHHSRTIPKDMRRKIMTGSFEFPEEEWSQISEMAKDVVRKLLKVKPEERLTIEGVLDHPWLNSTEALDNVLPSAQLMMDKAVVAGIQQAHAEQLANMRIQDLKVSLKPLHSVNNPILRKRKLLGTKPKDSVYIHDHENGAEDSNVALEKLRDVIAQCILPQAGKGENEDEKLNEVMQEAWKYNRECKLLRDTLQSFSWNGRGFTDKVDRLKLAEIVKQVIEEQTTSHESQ

[3] = Clearance in rat; type: ADME, organism-based; conditions: in vivo
[4] = Half life in rat; type: ADME, organism-based; conditions: in vivo
Rattus norvegicus = species on record: Rattus norvegicus; test: Normalized AUC in rat; type: ADME, organism-based; conditions: in vivo
[5] = Oral bioavailability AUC in rat; type: ADME, organism-based; conditions: in vivo
Mus musculus = test: Antiinflammatory activity in BALB/c mouse assessed as inhibition of LPS-stimulated TNFalpha production at 10 mg/kg, iv after 1.5 hrs; type: functional
How it was run: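 Female Balb/c mice, 12 weeks old, dosed iv at 10 mg/kg in DMSO/Cremophor/saline (or vehicle alone) just before injection of 10 µg/mouse LPS (E. coli serotype 0111:B4) plus 800 mg/kg D-galactosamine in saline. Animals euthanized 90 min later; plasma TNF measured by ELISA.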

[6] = molecular target: Ribosomal protein S6 kinase alpha-1 (Homo sapiens) (UniProt Q15418); test: Inhibition of RPS6KA1 at 10 uM
[7] = Inhibition of AMPK at 10 uM
[8] = molecular target: Ribosomal protein S6 kinase alpha-5 (Homo sapiens) (UniProt O75582); test: Inhibition of RPS6KA5 at 10 uM
Sequence of Ribosomal protein S6 kinase alpha-5 (Homo sapiens) (O75582 whole entry, looked up): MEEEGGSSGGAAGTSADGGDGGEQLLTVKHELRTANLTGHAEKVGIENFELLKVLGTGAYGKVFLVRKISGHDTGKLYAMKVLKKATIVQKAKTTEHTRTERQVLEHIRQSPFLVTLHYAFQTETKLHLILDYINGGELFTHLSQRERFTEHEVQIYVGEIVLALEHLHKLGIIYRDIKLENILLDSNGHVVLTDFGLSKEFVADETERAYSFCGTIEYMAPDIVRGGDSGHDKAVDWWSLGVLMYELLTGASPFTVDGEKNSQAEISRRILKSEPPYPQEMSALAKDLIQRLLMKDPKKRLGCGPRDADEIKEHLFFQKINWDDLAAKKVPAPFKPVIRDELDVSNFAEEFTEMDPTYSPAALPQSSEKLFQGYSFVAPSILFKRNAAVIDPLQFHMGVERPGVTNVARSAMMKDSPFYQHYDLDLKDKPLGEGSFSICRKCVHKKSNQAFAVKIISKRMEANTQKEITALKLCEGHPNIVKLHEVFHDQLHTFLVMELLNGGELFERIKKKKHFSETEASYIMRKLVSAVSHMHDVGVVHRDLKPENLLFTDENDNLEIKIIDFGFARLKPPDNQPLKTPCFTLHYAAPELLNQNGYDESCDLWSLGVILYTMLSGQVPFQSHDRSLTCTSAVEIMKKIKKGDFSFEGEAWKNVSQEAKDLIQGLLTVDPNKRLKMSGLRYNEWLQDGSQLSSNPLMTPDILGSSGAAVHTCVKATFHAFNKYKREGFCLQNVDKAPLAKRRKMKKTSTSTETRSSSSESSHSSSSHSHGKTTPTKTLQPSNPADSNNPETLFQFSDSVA

Sequence of MAP kinase-activated protein kinase 2 (P49137 whole entry): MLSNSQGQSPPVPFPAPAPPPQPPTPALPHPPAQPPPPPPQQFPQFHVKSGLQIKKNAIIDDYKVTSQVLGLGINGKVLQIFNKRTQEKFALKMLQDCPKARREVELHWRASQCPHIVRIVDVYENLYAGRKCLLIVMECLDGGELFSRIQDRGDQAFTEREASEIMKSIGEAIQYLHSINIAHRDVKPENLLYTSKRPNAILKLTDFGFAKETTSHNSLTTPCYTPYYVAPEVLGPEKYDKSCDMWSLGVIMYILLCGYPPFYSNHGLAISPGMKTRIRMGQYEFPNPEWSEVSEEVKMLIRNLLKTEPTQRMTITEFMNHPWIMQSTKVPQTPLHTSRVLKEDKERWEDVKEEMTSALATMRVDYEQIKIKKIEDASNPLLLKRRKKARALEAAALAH
Sequence of Ribosomal protein S6 kinase alpha-1 (Homo sapiens) (Q15418 whole entry): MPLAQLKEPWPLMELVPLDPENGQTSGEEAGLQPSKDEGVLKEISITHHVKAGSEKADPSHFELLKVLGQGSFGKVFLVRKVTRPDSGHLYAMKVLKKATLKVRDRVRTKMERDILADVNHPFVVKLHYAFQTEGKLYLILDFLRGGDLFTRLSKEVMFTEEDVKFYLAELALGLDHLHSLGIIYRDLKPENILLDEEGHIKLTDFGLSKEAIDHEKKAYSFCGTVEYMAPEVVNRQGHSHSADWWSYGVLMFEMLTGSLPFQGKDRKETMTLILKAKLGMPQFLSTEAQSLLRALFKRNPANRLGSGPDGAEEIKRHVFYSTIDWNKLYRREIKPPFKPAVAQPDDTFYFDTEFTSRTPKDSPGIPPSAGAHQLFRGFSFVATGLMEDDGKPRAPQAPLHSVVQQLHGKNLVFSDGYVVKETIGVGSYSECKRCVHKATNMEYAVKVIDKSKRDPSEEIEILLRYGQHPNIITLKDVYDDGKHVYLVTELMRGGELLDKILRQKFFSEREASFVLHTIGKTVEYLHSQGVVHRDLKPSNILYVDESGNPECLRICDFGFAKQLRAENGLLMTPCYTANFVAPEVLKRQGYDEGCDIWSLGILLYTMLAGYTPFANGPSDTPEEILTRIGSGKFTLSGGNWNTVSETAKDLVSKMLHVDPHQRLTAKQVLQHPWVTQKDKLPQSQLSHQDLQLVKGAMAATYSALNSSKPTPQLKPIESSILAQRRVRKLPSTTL

Q: Which IC50 [1] does the source give for `Cc1cnc(N)c(CNC(=S)Nc2ccc3[nH]c(=O)[nH]c3c2)n1` here?
A: Its IC50 is 15 µM.

Q: With `Nc1ncc(Cl)nc1CNC(=S)NCCc1ccccc1` as the compound, how does the IC50 [1] read?
A: Its IC50 is over 50 µM.

Q: For `Cc1cccc(NC(=S)NCc2nc(Cl)cnc2N)c1`, which IC50 [1] is on record?
A: Its IC50 is 9.3 µM.

Q: For `Nc1ncc(Cl)nc1CNC(=S)NC1CCCC1`, which IC50 [1] is on record?
A: The IC50 was 53 µM.

Q: With `Nc1ncc(Cl)nc1CNC(=S)Nc1cc(Cl)cc(Cl)c1` as the compound, how does the IC50 [1] read?
A: The IC50 was 27 µM.

Q: With `CCc1cnc(N)c(CNC(=S)Nc2ccc(NC(=O)OC(C)(C)C)cc2)n1` as the compound, how does the IC50 (THP-1) read?
A: The IC50 was 4000 nM.

Q: For `Nc1ncc(Cl)nc1CNC(=S)Nc1cccc2ccccc12`, which IC50 [1] is on record?
A: Its IC50 is 3.2 µM.

Q: Which IC50 [1] does the source give for `Cc1cnc(N)c(CNC(=S)Nc2ccc(NC(=O)Cc3ccccc3)cc2)n1` here?
A: The IC50 was 3.8 µM.

Q: Which IC50 [1] does the source give for `Cc1cnc(N)c(CNC(=S)Nc2ccc(NC(=O)Oc3ccccc3)cc2)n1` here?
A: The IC50 was 0.73 µM.

Q: For `CC(C)(C)NC(=S)NCc1nc(Cl)cnc1N`, which IC50 [1] is on record?
A: Its IC50 is 2.5 µM.

Q: With `Nc1ncc(Cl)nc1CNC(=S)Nc1ccc(Cl)c(Cl)c1` as the compound, how does the IC50 [1] read?
A: Its IC50 is 40 µM.

Q: With `CCOc1nc(N)c(CNC(=S)Nc2ccccc2)nc1Cl` as the compound, how does the IC50 [1] read?
A: The IC50 was over 50 µM.

Q: For `CCN(CC)CCCNC(=S)NCc1nc(Cl)cnc1N`, which IC50 [1] is on record?
A: Its IC50 is over 50 µM.

Q: For `CCCc1cnc(N)c(CNC(=S)Nc2ccc3[nH]c(=O)oc3c2)n1`, which IC50 (THP-1) is on record?
A: Its IC50 is 750 nM.

Q: And the inhibition [2]?
A: Its inhibition is over 70%.

Q: What about the clearance [3] of the same compound?
A: Its clearance is 12.9 mL/min/kg.

Q: What about the half-life [4] of the same compound?
A: The half-life was 18 min.

Q: What about the AUC/dose (Rattus norvegicus) of the same compound?
A: Its AUC/dose is 0.3 µM·kg·h/mg.

Q: What about the bioavailability [5] of the same compound?
A: Its bioavailability is 8%.

Q: What about the inhibition in vivo at 10 mg/kg (Mus musculus) of the same compound?
A: Its inhibition in vivo at 10 mg/kg is 70%.

Q: For `CC(C)(C)NC(=O)Nc1ccc(NC(=S)NCc2nc(C3CC3)cnc2N)cc1`, which IC50 (THP-1) is on record?
A: Its IC50 is 1400 nM.

Q: With `Nc1ncc(Cl)nc1CNC(=S)NCc1ccccc1` as the compound, how does the IC50 [1] read?
A: The IC50 was 36 µM.

Q: For `Nc1ncc(Cl)nc1CNC(=S)Nc1ccc(-n2cnnn2)cc1`, which IC50 [1] is on record?
A: Its IC50 is over 40 µM.

Q: With `Nc1ncc(C2CC2)nc1CNC(=S)Nc1ccc2[nH]c(=O)oc2c1` as the compound, how does the IC50 [1] read?
A: The IC50 was 0.015 µM.

Q: And the IC50 (THP-1)?
A: Its IC50 is 1700 nM.

Q: And the inhibition in vivo at 10 mg/kg (Mus musculus)?
A: Its inhibition in vivo at 10 mg/kg is 75%.

Q: For `Nc1ncc(Cl)nc1CNC(=S)Nc1ccc(Cl)cc1Cl`, which IC50 [1] is on record?
A: The IC50 was 4.3 µM.

Q: For `Cc1cnc(N)c(CNC(=S)Nc2ccc3c(c2)[nH]c(=O)n3C)n1`, which IC50 [1] is on record?
A: The IC50 was over 20 µM.

Q: With `Nc1ncc(Cl)nc1CNC(=S)Nc1ccccc1F` as the compound, how does the IC50 [1] read?
A: The IC50 was 2 µM.

Q: For `Nc1ncc(Cl)nc1CNC(=S)Nc1ccc(Cl)cc1`, which IC50 [1] is on record?
A: The IC50 was 3.7 µM.

Q: With `Nc1ncc(Cl)nc1CNC(=S)NC1CC1` as the compound, how does the IC50 [1] read?
A: Its IC50 is 12 µM.

Q: Which IC50 [1] does the source give for `Cc1ccc(NC(=S)NCc2nc(Cl)cnc2N)cc1` here?
A: Its IC50 is 2.7 µM.

Q: With `Nc1ncc(C(F)(F)F)nc1CNC(=S)Nc1ccccc1` as the compound, how does the IC50 [1] read?
A: The IC50 was over 50 µM.

Q: Which IC50 [1] does the source give for `Nc1ncc(Cl)nc1CNC(=S)Nc1ccccc1Cl` here?
A: The IC50 was 1.1 µM.

Q: With `Nc1ncc(Cl)nc1CNC(=S)NC1CCCCCC1` as the compound, how does the IC50 [1] read?
A: Its IC50 is 35 µM.

Q: With `CCCCc1cnc(N)c(CNC(=S)Nc2ccc3[nH]c(=O)oc3c2)n1` as the compound, how does the IC50 (THP-1) read?
A: Its IC50 is 3800 nM.

Q: For `CN(C)c1nc(N)c(CNC(=S)Nc2ccccc2)nc1Cl`, which IC50 [1] is on record?
A: Its IC50 is over 50 µM.

Q: For `CSc1nc(N)c(CNC(=S)Nc2ccccc2)nc1Cl`, which IC50 [1] is on record?
A: Its IC50 is over 50 µM.

Q: For `CC(C)(C)OC(=O)Nc1ccc(NC(=S)NCc2nc(C3CC3)cnc2N)cc1`, which IC50 (THP-1) is on record?
A: Its IC50 is 3200 nM.

Q: With `Cc1cnc(N)c(CNC(=S)Nc2ccc3oc(=O)[nH]c3c2)n1` as the compound, how does the IC50 [1] read?
A: The IC50 was 14 µM.

Q: With `Nc1ncc(Cl)nc1CNC(=S)Nc1ccccc1-c1ccccc1` as the compound, how does the IC50 [1] read?
A: The IC50 was over 20 µM.

Q: Which IC50 [1] does the source give for `CC(C)NC(=S)NCc1nc(Cl)cnc1N` here?
A: The IC50 was 13 µM.

Q: Which IC50 [1] does the source give for `Cc1cnc(N)c(CNC(=S)Nc2ccc3c(c2)CC(=O)N3)n1` here?
A: Its IC50 is 27 µM.

Q: Which IC50 [1] does the source give for `Nc1ccc(NC(=S)NCc2nc(Cl)cnc2N)cc1` here?
A: Its IC50 is 2 µM.

Q: For `Cc1ccccc1NC(=S)NCc1nc(Cl)cnc1N`, which IC50 [1] is on record?
A: Its IC50 is 3.6 µM.

Q: For `Nc1ncc(Cl)nc1CNC(=S)Nc1cccc(Cl)c1`, which IC50 [1] is on record?
A: Its IC50 is 11.3 µM.

Q: With `Cc1cnc(N)c(CNC(=S)Nc2ccc(NC(=O)c3ccccc3)cc2)n1` as the compound, how does the IC50 [1] read?
A: The IC50 was 0.58 µM.

Q: For `Cc1cnc(N)c(CNC(=S)Nc2ccc3[nH]c(=O)sc3c2)n1`, which IC50 [1] is on record?
A: The IC50 was 15 µM.

Q: For `Nc1ncc(Cl)nc1CNC(=S)NC(=O)c1ccccc1`, which IC50 [1] is on record?
A: Its IC50 is 91 µM.

Q: With `Nc1ncc(Cl)nc1CNC(=S)Nc1ccc(Br)cc1` as the compound, how does the IC50 [1] read?
A: Its IC50 is 3.1 µM.

Q: Which IC50 [1] does the source give for `CCCc1cnc(N)c(CNC(=S)Nc2ccc(NC(=O)OC(C)(C)C)cc2)n1` here?
A: The IC50 was 0.045 µM.

Q: And the IC50 (THP-1)?
A: Its IC50 is 3000 nM.

Q: What about the inhibition [6] of the same compound?
A: The inhibition was over 70%.

Q: What about the inhibition [7] of the same compound?
A: The inhibition was over 70%.

Q: What about the clearance [3] of the same compound?
A: The clearance was 2.5 mL/min/kg.

Q: And the half-life [4]?
A: The half-life was 48 min.

Q: What about the AUC/dose (Rattus norvegicus) of the same compound?
A: Its AUC/dose is 3.3 µM·kg·h/mg.

Q: What about the bioavailability [5] of the same compound?
A: The bioavailability was 19%.

Q: What about the inhibition in vivo at 10 mg/kg (Mus musculus) of the same compound?
A: Its inhibition in vivo at 10 mg/kg is 62%.

Q: What about the inhibition [8] of the same compound?
A: Its inhibition is over 70%.
